Experimental data from different studies.
Each line is one published result; the experiments were not run side by side.
Target: Serine/threonine-protein kinase PAK 4 (PAK4, Homo sapiens, UniProt O96013)

Compound	test	setting	measurement	value
C[C@H]1CC[C@H](n2c3cnccc3c3cnc(Nc4ccc5c(n4)CCN(C(=O)CO)C5)nc32)CC1	cell-free assay	1 µM	remaining signal	92%
N#Cc1ccc(NC(=O)Nc2ccccc2)cc1	cell-free assay, competition with immobilised ligand	25 µM	remaining binding	85%
C1=C/COCc2cc(ccc2OCCN2CCCC2)Nc2nccc(n2)-c2cccc(c2)COC/1	binding	0.1 µM	remaining binding	94%
COc1ccc2oc(-c3ccc4nc(N)oc4c3)c/c(=N\c3ccccc3NC(=O)CCN)c2c1	binding	1 µM	remaining binding	104%
Cc1cc(O)c(-c2ccc([C@@H](C)CN(C)C)cc2)c2c1[nH]c(=O)c1sccc12	cell-free assay, inhibitor	0.1 µM, lysate	inhibition	-7.15%
CCCCC(=O)Nc1ccc(-c2ccc3ncn(CCC)c(=O)c3c2)cn1	binding, competition with immobilised ligand	0.5 µM	remaining binding	98%
C=CC(=O)N1CCC[C@@H](n2nc(-c3ccc(Oc4ccccc4)cc3)c3c(N)ncnc32)C1	enzyme activity, inhibitor	1 µM	inhibition	6%
CC(C)S(=O)(=O)c1ccc2nccc(Nc3ccc4sc(C5CCCC5)nc4c3)c2c1	enzyme activity, inhibitor	1 µM	activity vs control	104%
COc1ccc2[nH]c3c4[nH]c5ccc(OC)cc5c4c4c(c3c2c1)C(=O)NC4=O	binding	1 µM	remaining binding	90%
CC#CC(=O)N1CCC[C@H]1c1nc(-c2ccc(C(=O)Nc3ccccn3)cc2)c2c(N)nccn12	enzyme activity, inhibitor	1 µM	inhibition	0%
